Measurements reported in ChEMBL document CHEMBL1146983, “The design and synthesis of human branched-chain amino acid aminotransferase inhibitors for treatment of neurodegenerative diseases” (Bioorg Med Chem Lett, 2006).

Each compound was assayed against T1, Branched-chain-amino-acid aminotransferase, cytosolic (Homo sapiens, UniProt P54687) (assay: Inhibition of human BCATc).
T1 sequence (P54687 whole entry): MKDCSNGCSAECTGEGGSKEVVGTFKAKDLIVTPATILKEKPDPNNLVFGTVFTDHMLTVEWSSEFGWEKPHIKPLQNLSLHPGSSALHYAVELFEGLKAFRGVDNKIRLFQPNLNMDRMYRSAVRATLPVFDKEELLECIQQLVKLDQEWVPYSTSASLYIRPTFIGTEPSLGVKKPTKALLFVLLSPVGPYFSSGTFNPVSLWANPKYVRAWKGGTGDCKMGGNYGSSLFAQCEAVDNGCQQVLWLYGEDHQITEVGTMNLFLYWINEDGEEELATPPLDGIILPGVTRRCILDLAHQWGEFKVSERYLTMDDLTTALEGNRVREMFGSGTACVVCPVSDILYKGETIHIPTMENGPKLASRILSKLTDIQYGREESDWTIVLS
Method in brief: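 Recombinant hBCATc (E. coli-expressed, purified; 50-100 nM) coupled to saturating purified bovine liver GDH. Mix: 25 mM NaPi pH 7.8, 0.75 mM L-leucine, 0.5 mM α-ketoglutarate, 10 μM pyridoxal phosphate, 1 mM NAD+, 4 mM ADP, 2 mM DTT, 12.5 mM EDTA, 1% DMSO final. 37 °C; A340 read over 20 min. IC50 from 8 to 10 point curves.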

SMILES	IC50 [µM]
O=C(NNS(=O)(=O)c1ccccc1Cl)c1cc2cc(Cl)ccc2o1	5.7
O=C(NNS(=O)(=O)c1cccc(Cl)c1)c1cccc2c1oc1ccccc12	> 35
O=C(NNS(=O)(=O)c1ccccc1)c1cc2ccccc2o1	18.3
O=C(NNS(=O)(=O)c1ccccc1)c1ccc2ncccc2c1	13.3
O=C(NNS(=O)(=O)c1ccccc1)c1cc2cc(Cl)ccc2o1	4.2
O=C(NNS(=O)(=O)c1ccccc1)c1cc2ccccc2[nH]1	36
O=C(NNS(=O)(=O)c1ccccc1)c1cc2cc(Br)ccc2[nH]1	15
Cc1ccccc1S(=O)(=O)NNC(=O)c1ccc2oc3ccccc3c2c1	3.2
COc1ccc2[nH]c(C(=O)NNS(=O)(=O)c3ccccc3)cc2c1	56.8
O=C(NNS(=O)(=O)c1ccccc1)c1cnc2ccccc2c1	33.3

The next compounds have a lower IC50 than those just listed; values first:

IC50 [µM]	SMILES
2.35	O=C(NNS(=O)(=O)c1ccccc1)c1ccc2oc3ccccc3c2c1
1.2	Cc1cccc(S(=O)(=O)NNC(=O)c2cc3cc(Cl)ccc3o2)c1
2.5	O=C(NNS(=O)(=O)c1ccccc1)c1cc2cc(Br)ccc2o1
1.16	Cc1ccccc1S(=O)(=O)NNC(=O)c1cc2cc(Cl)ccc2[nH]1
2.8	Cc1cccc(S(=O)(=O)NNC(=O)c2cccc3c2oc2ccccc23)c1
